Source: ChEMBL document CHEMBL4765233, “From Lead to Drug Candidate: Optimization of 3-(Phenylethynyl)-1H-pyrazolo[3,4-d]pyrimidin-4-amine Derivatives as Agents for the Treatment of Triple Negative Breast Cancer” (J Med Chem, 2016)
Calls of active or inactive are those of the source. The rule behind the calls is not given here.

How the values were obtained:
MDA-MB-231 [1] = assay: Antitumor activity against human MDA-MB-231 cells xenografted in SCID mouse assessed as tumor growth inhibition at 40 mg/kg, po qd for 15 days and measured every 3 days; assay type: functional; settings: MDA-MB-231, po, 360 h, time 15 day
Procedure, shortened: (§1)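 SCID mice (5−6 weeks) injected subcutaneously with 100 μL of cells at 5 × 10^7/mL. At 150−200 mm3 mice randomized, 6 per group. Oral compounds given in water with 25% PEG400 plus 5% DMSO; paclitaxel given 10 mg/kg/week iv. Tumor volume a×b²/2 and body weight measured every 3 days. Inhibition rate (c−d)/c×100% against vehicle control.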

[2] = Tmax in Sprague-Dawley rat at 10 mg/kg, po administered via gavage by LC-MS analysis; assay type: ADME, organism-based; settings: in vivo
[3] = Metabolic stability in rat liver microsomes assessed as parent compound remaining at 1 uM measured after 60 mins in presence of NADPH by HPLC-MS/MS analysis; assay type: ADME, Microsome; settings: read-out: Stabilty
Procedure, shortened: (§2)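 Compound at 1 μM incubated with 0.5 mg/mL liver microsomes and 1 mM NADPH. Samples taken at 0, 10, 15, 30, 45 and 60 min and quenched with acetonitrile. After centrifugation, supernatant analysed by HPLC-MS/MS, with percent parent remaining relative to the 0 min area.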

[4] = Metabolic stability in dog liver microsomes assessed as parent compound remaining at 1 uM measured after 60 mins in presence of NADPH by HPLC-MS/MS analysis; assay type: ADME, Canis lupus familiaris, Microsome; settings: read-out: Stabilty; procedure, shortened: as §2
[5] = Metabolic stability in human liver microsomes assessed as parent compound remaining at 1 uM measured after 60 mins in presence of NADPH by HPLC-MS/MS analysis; assay type: ADME, Microsome; settings: read-out: Stabilty; procedure, shortened: as §2
Ephrin type-A receptor 4 = Ephrin type-A receptor 4 (Homo sapiens, UniProt P54764); assay: Inhibition of human recombinant EPHA4 (601 to 892 residues) using poly(Glu,Tyr)4:1 as substrate incubated for 40 mins in presence of [gamma33P-ATP] by radiometric scintillation counting analysis
Chain of Ephrin type-A receptor 4 (P54764 whole entry, the tested form may be a part): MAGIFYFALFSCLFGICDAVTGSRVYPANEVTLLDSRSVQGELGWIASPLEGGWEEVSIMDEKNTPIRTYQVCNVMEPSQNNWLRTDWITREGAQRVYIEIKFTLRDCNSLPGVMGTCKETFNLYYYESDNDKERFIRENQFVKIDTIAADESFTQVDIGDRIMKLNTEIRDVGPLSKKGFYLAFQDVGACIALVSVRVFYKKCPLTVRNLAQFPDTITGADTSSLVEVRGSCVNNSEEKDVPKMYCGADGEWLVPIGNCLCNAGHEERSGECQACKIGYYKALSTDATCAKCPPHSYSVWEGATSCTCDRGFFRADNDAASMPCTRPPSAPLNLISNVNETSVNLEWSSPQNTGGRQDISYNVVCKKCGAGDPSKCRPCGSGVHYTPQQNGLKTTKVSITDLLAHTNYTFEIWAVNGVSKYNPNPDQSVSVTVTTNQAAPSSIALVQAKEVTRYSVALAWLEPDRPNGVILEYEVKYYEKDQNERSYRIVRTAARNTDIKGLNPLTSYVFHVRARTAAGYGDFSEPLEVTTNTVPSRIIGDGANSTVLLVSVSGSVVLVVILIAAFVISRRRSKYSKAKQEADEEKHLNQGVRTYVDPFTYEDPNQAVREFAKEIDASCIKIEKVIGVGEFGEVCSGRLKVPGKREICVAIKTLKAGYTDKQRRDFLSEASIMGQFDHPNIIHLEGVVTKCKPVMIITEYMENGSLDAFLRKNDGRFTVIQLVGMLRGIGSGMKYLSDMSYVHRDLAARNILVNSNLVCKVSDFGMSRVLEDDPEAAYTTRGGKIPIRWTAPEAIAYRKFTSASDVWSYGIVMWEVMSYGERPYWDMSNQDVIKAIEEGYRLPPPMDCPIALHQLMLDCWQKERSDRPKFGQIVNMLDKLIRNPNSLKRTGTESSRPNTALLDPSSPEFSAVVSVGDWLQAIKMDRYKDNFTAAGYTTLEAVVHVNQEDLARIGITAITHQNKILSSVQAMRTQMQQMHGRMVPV
Procedure, shortened: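 Radiometric kinase assay run as an external profiling service, with ATP at the Km of each kinase. IC50 values are means of two independent experiments.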

[6] = target: Mitogen-activated protein kinase 1 (Homo sapiens, UniProt P28482); assay: Inhibition of human full length recombinant ERK2 using myelin basic protein as substrate incubated for 40 mins in presence of [gamma33P-ATP] by radiometric scintillation counting analysis
Chain of Mitogen-activated protein kinase 1 (P28482 whole entry): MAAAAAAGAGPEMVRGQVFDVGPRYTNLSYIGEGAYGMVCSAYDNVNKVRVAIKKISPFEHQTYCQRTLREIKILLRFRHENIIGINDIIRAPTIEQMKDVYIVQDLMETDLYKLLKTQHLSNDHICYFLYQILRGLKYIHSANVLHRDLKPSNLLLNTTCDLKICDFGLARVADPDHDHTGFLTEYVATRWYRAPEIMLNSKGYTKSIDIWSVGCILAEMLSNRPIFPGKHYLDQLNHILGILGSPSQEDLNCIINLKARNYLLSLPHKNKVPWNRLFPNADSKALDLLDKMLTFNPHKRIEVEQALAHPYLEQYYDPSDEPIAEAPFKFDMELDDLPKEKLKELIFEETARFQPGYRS

HCC1937 = assay: Antiproliferative activity against human HCC1937 cells assessed as reduction in cell viability incubated for 72 hrs by MTT assay; assay type: functional, cell-based; settings: HCC1937, 72 h
Procedure, shortened: (§3)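 MTT viability assay. ATCC cell lines were grown in designated medium with 10% FBS at 37 °C, 5% CO2. Cells seeded at 1500−30000 per well and incubated 24 h, then exposed to compound (0−10 μg/mL) for 72 h. MTT added for 2−4 h. Formazan dissolved in DMSO (adherent) or acidified SDS overnight (suspension), absorbance read at 570 nm. Triplicates; IC50 calculated.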

MIA PaCa-2 = assay: Antiproliferative activity against human MIA PaCa-2 cells assessed as reduction in cell viability incubated for 72 hrs by MTT assay; assay type: functional, cell-based; settings: MIA PaCa-2, 72 h; procedure, shortened: as §3
DU-145 = assay: Antiproliferative activity against human DU-145 cells assessed as reduction in cell viability incubated for 72 hrs by MTT assay; assay type: functional, cell-based; settings: DU-145, 72 h; procedure, shortened: as §3
MDA-MB-231 [7] = assay: Induction of apoptosis in human MDA-MB-231 cells assessed as necrotic cells at 0.1 uM incubated for 24 hrs by annexin V-FITC and propidium iodide staining based flow cytometry analysis (reference value: 0.2 %); assay type: functional
[8] = target: Proto-oncogene tyrosine-protein kinase Src (Homo sapiens) (UniProt P12931); assay: Inhibition of Src in human MDA-MB-231 cells assessed as inhibition of STAT3 phosphorylation at 0.1 to 0.3 uM incubated for 20 hrs by Western blot analysis; assay type: cell-based; settings: dose 0.1-0.3 µM
Chain of Proto-oncogene tyrosine-protein kinase Src (Homo sapiens) (P12931 2-536 limits assumed): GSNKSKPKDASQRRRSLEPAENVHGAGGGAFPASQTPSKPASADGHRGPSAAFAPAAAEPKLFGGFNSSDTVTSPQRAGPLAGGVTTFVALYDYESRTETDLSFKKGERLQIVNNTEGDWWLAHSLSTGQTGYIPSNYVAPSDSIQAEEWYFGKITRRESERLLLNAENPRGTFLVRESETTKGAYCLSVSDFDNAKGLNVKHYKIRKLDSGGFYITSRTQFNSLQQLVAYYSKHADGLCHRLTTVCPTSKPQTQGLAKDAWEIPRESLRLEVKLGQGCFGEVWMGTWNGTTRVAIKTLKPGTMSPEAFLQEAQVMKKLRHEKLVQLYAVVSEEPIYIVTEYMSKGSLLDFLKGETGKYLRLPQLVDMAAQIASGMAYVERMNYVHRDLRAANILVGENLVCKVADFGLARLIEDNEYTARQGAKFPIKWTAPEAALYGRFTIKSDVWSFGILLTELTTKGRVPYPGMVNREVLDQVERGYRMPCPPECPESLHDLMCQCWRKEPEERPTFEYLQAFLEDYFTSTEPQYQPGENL
Procedure, shortened: (§4)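 MDA-MB-231 cells treated with a series of concentrations for 20 h at 37 °C. Cells washed with ice-cold saline and lysed in RIPA buffer with protease cocktail. Lysates cleared at 12000 rpm for 10 min at 4 °C and protein quantified by Bradford. Equal protein separated by SDS-PAGE, transferred to PVDF and probed with antibodies.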

MDA-MB-231 [9] = assay: Inhibition of ERK phosphorylation in human MDA-MB-231 cells at 0.01 to 0.3 uM incubated for 20 hrs by Western blot analysis; assay type: cell-based; settings: dose 0.01-0.3 µM; procedure, shortened: as §4
MDA-MB-435 [10] = assay: Antitumor activity against human MDA-MB-435 cells xenografted in SCID mouse assessed as tumor growth inhibition administered orally once daily for 21 days and measured every 3 days; assay type: functional; settings: dose 10-40 mg/kg/day, time 21.0 day; procedure, shortened: as §1
MDA-MB-435 [11] = assay: Antitumor activity against human MDA-MB-435 cells xenografted in SCID mouse assessed as tumor growth inhibition at 40 mg/kg, po QD for 21 days and measured every 3 days; assay type: functional; settings: MDA-MB-435, po, 504 h, time 21 day; procedure, shortened: as §1
Mus musculus = assay: In vivo inhibition of MEK in SCID mouse xenografted with human MDA-MB-231 cells assessed as reduction in phosphorylation of MEK in tumor tissue at 40 mg/kg, po QD for 21 days by immunohistochemical analysis; assay type: functional, organism-based; settings: dose 40.0 mg/kg/day, time 21.0 day
Procedure, shortened: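 Tumors taken from xenografted SCID mice dosed orally at 40 mg/kg/q.d. or given control; mice euthanized at set times. Tumors formalin-fixed and paraffin-embedded, stained by immunohistochemistry for phospho-proteins, and imaged by light microscopy.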

Danio rerio = species: Danio rerio; assay: Antiangiogenesis activity in EGFP-labelled zebrafish embryo assessed as reduction in formation of major cranial vessel at 1.25 to 5 uM incubated for overnight by fluorescence microscopic analysis; assay type: functional, organism-based; settings: dose 1.25-5 µM
Procedure, shortened: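 Transgenic FLK:EGFP zebrafish kept at 28 °C, pH 7.2−7.4, 14 h light/10 h dark. Embryos at 30 hpf incubated overnight with compound at 1.25, 2.5 or 5 μM beside a blank control. Fish anaesthetized, then vessels imaged by fluorescence microscopy.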

[12] = Acute toxicity in Sprague-Dawley rat assessed as histopathological changes in liver at 100 mg/kg, po administered as single dose measured after 24 hrs by H and E staining based light microscope analysis; assay type: organism-based; settings: in vivo
Procedure, shortened: (§5)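 Sprague-Dawley rats received a single oral dose of 100 mg/kg in sterile water with 25% (v/v) PEG400 plus 5% DMSO. Organs were examined by histology and immunohistochemistry for pathological changes. Behaviour and side effects were checked daily.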

[13] = Acute toxicity in Sprague-Dawley rat assessed as histopathological changes in lungs at 100 mg/kg, po administered as single dose measured after 24 hrs by H and E staining based light microscope analysis; assay type: organism-based; settings: in vivo; procedure, shortened: as §5
[14] = Acute toxicity in Sprague-Dawley rat assessed as histopathological changes in kidney at 100 mg/kg, po administered as single dose measured after 24 hrs by H and E staining based light microscope analysis; assay type: organism-based; settings: in vivo; procedure, shortened: as §5
MDA-MB-231 [15] = assay: Inhibition of colony formation in human MDA-MB-231 cells at >0.1 uM treated for 12 days by crystal violet staining based visual analysis; assay type: functional; settings: dose microM >0.1; time 12 day
Procedure, shortened: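 MDA-MB-231 cells seeded at 5000 per well in six-well plates and treated the next day, with drug-containing medium replaced every 4 days. After 12 days, colonies fixed with methanol and stained with crystal violet, then photographed.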

Molecule `Cc1ccc(NC(=O)c2ccc(C)c(C(F)(F)F)c2)cc1C#Cc1nn([C@H]2CC[C@H](O)CC2)c2ncnc(N)c12` has an inhibition in vivo at 40 mg/kg/day (MDA-MB-231 [1]) of 96.2%, a Tmax [2] of 4 h and a remaining at 1 h, 1 µM [3] greater than 90%. It also gave a remaining at 1 h, 1 µM [4] greater than 90%, a remaining at 1 h, 1 µM [5] greater than 90% and an IC50 (Ephrin type-A receptor 4) of 0.227 µM. For the same molecule, the IC50 [6] was greater than 10 µM, the IC50 (HCC1937) was 0.455 µM and the IC50 (MIA PaCa-2) was less than 0.6 µM. For the same molecule, the IC50 (DU-145) was greater than 10 µM, the Activity (MDA-MB-231 [7]) was 1.23% and the inhibition [8] was “Active”. The inhibition (MDA-MB-231 [9]) was “Active”, the Activity (MDA-MB-435 [10]) was “Dose-dependent effect” and the inhibition in vivo at 40 mg/kg/day (MDA-MB-435 [11]) was 100%. For the same molecule, the inhibition (Mus musculus) was “Active”, the Activity (Danio rerio) was “inactive” and the Activity [12] was “Non-Toxic”. The Activity [13] was “Non-Toxic”, the Activity [14] was “Non-Toxic” and the “inhibition (INH)” value (MDA-MB-231 [15]) was 100%.
